Measured values reported in ChEMBL document CHEMBL4118031, “Halogenated Compounds from Directed Fermentation of Penicillium concentricum, an Endophytic Fungus of the Liverwort Trichocolea tomentella” (J Nat Prod, 2017).

Experiments:
[1] = tested on: MCF7; assay: Cytotoxicity against human MCF7 cells after 3 days by sulforhodamine B assay; type: functional, cell-based; settings: MCF7, 72 h
Summary of the method: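 Antiproliferative assay on MCF-7 breast cancer cells following a published protocol, with camptothecin as the positive control.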

[2] = tested on: HT-29; assay: Cytotoxicity against human HT-29 cells after 3 days by sulforhodamine B assay; type: functional, cell-based; settings: HT-29, 72 h
Summary of the method: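 Antiproliferative assay on HT-29 colon cancer cells following a protocol from earlier work, with paclitaxel as the positive control.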

SMILES	IC50 [1] [µM]	IC50 [2] [µM]
O=C(OCCO)c1ccccc1	> 20	> 20
Cc1cc(O)cc2oc(=O)c3c(O)cc(O)cc3c12 [ALTERNARIOL]	> 20	> 20
O=C1C(CO)=C[C@@H](O)[C@H]2O[C@@H]12 [EPOXYDON]	5.7	14.1
COC1=CC(=O)C=C(C)[C@]12Oc1cc(OC)cc(OC)c1C2=O	> 20	> 20
COC1=CC(=O)C[C@@H](C)[C@]12Oc1cc(OC)cc(OC)c1C2=O	> 20	> 20
O=C1C(CO)=C[C@@H](O)[C@@H](O)[C@@H]1Br	9.7	
O=C1C(CO)=C[C@@H](O)[C@@H](O)[C@@H]1Cl	> 20	
OCc1cc(O)cc(Br)c1O	8.4	
OCC(O)c1ccccc1 (racemic)	> 20	> 20
O=C1C(CO)=C[C@@H](O)[C@@H](O)[C@H]1Cl	> 20	
CC[C@@]1(O)C(=O)OCc2c1cc1n(c2=O)Cc2cc3ccccc3nc2-1 [CAMPTOTHECIN]	0.073	
COC1=CC(=O)C[C@@H](C)[C@]12Oc1c(Cl)c(OC)cc(OC)c1C2=O [GRISEOFULVIN]	13.9	> 20
COc1cc(O)c2c(=O)c3c(C)cc(O)cc3oc2c1	> 20	> 20
CC(=O)O[C@H]1C(=O)[C@@]2(C)[C@H]([C@H](OC(=O)c3ccccc3)[C@]3(O)C[C@H](OC(=O)[C@H](O)[C@@H](NC(=O)c4ccccc4)c4ccccc4)C(C)=C1C3(C)C)[C@]1(OC(C)=O)CO[C@@H]1C[C@@H]2O [PACLITAXEL]		0.0014
O=C1C(CO)=C[C@@H](O)[C@@H](O)[C@H]1Br	9.7	
OCc1cc(O)cc(Cl)c1O	14.9	
COc1cc(O)c2c(=O)c3c(C)cc(O)c(O)c3oc2c1	> 20	> 20
COc1cc(O)c(C(=O)c2c(C)cc(O)cc2OC)c(O)c1	> 20	> 20
Cc1cc(O)cc2oc3cc(Cl)cc(O)c3c(=O)c12	> 20	
Cc1cc(O)cc2oc3cc(O)cc(O)c3c(=O)c12 [NORLICHEXANTHONE]	> 20	> 20
COc1cc(O)c(C(=O)c2c(C)cc(O)cc2OC)c(O)c1Cl	> 20	> 20
OCc1cc(O)ccc1O [GENTISYL ALCOHOL]	17.1	6.4
